# High-throughput results as filed in PubChem.
# AP complement: alternative pathway complement inhibition, orthogonal assay; inhibition, % at 5 µM; 62,000 compounds, 0.08% hits; Human serum alternative complement pathway, LPS-coated ELISA, C3 deposition; tested in compound mixtures;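 active = inhibition above 30% in each of the two pooled mixtures holding the compound, so the lower value exceeds 30%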
#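 Test system: human serum alternative complement pathway, C3 deposition on LPS-coated wells; also added: Plate-bound LPS; doses: 5 µM per compound in ten-compound mixtures; schedule: 1 h at 37 °C; detection: Anti-C3 ELISA, OD 450 nm; evaluation: percent inhibition of C3 deposition onto LPS; repeats: two pool placements per compound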
# FXIIa mix inh: factor XIIa (human) inhibition, mixture screen; inhibition, % at 5 µM; purified FXIIa, fluorogenic substrate, pooled mixtures; P00748; 62,000 compounds, 0.2% hits
# C1s inh: blocks human complement C1s protease activity; purified C1s, fluorogenic AMC substrate, pooled mixtures; mean inhibition % of two 10-compound mixtures (stronger effect = higher value), % at 5 µM (by protocol); 62,000 compounds, 0.16% hits;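 active = inhibition above 20% in each of the two 10-compound mixture wells holding the compound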
# FXIa mix inh: blocks human factor XIa in pooled compound mixtures | 62,000 compounds, 0.19% hits | inhibition, % at 5 µM | purified FXIa, fluorogenic substrate | P03951;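 also: each value is inhibition by a whole ten-compound pool holding the compound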
# Cathepsin G inh: inhibitors of human cathepsin G; P08311; purified enzyme, AMC-tetrapeptide fluorescence, pooled mixtures; 62,000 compounds, 0.2% hits; inhibition, % at 5 µM (by protocol);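 active = inhibition above 20% in each of the two mixture wells holding the compound; inactive = inhibition of 20% or less in either well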
# E coli RNAP: inhibitors of Escherichia coli RNA polymerase. P0A8V2. E. coli RNA polymerase, fluorescence transcription assay. inhibition, %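 (tested at 10 µM)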. 62,000 compounds, 0.2% hits. AID 559; in the data active = inhibition above about 20%
# Hits are given with their value; – = inactive. This is a sample that favours compounds with a hit; in the whole collection about 0.83% have one here. Rule as the data show it, unless noted: active = inhibition above about 20% (passing the limit was not always enough); inactive = the rest.
SMILES,AP complement,FXIIa mix inh,C1s inh,FXIa mix inh,Cathepsin G inh,E coli RNAP
C=CCn1c(SCC(=O)Nc2ccc3c(c2)OCO3)nnc1-c1ccccc1OC,–,–,–,–,–,–
COCCCNC(CC(=O)Nc1ccccc1C(=O)OC)C(=O)O (centres undefined),–,–,22,–,–,–
CC1(C)Cc2ccccc2-c2nnc(SCC(=O)Nc3ccc4c(c3)OCO4)n21,56,–,–,–,–,–
O=C(Nc1c(F)c(F)c(F)c(F)c1F)C1CCCCC1,–,–,–,–,–,–
CCn1cnc2sc(C(=O)N(Cc3ccc(N(C)C)cc3)Cc3ccco3)c(C)c2c1=O,–,–,–,23,–,–
